Test results as given in ChEMBL document CHEMBL5058577, “EUbOPEN Chemogenomics Library 2 (Multiplex)” (2022).

Tested on: U2OS
Assay: Multiplex assay against U2OS
Type: toxicity, cell-based
Settings: human
In short: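 Cells were classed with CellPathfinder machine-learning gating, first as Hoechst high-intensity objects or normal cells, then (normal cells) as healthy, pyknosed or fragmented nuclei, and finally (pyknosed cells) as mitotic or apoptotic. Staining of live cells at seeding used Hoechst33342, BioTracker Green Microtubule Cytoskeleton Dye, MitoTracker Red and Annexin V Alexa Fluor 680, with imaging on a CQ1 microscope at 37°C and 5% CO2 after compound addition. Tubulin, mitochondrial-mass and membrane-permeability phenotypes are per cents of healthy-nucleus cells.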

[1] = 12 h, 1 µM, compound concentration 1 uM, replicate 1
[2] = 12 h, 1 µM, compound concentration 1 uM, replicate 2
[3] = 12 h, 10 µM, compound concentration 10 uM, replicate 1
[4] = 12 h, 10 µM, compound concentration 10 uM, replicate 2
[5] = 24 h, 1 µM, compound concentration 1 uM, replicate 1
[6] = 24 h, 1 µM, compound concentration 1 uM, replicate 2
[7] = 24 h, 10 µM, compound concentration 10 uM, replicate 1
[8] = 24 h, 10 µM, compound concentration 10 uM, replicate 2
[9] = 48 h, 1 µM, compound concentration 1 uM, replicate 1
[10] = 48 h, 1 µM, compound concentration 1 uM, replicate 2
[11] = 48 h, 10 µM, compound concentration 10 uM, replicate 1
[12] = 48 h, 10 µM, compound concentration 10 uM, replicate 2

## N[C@@]1(C(=O)O)CO[C@H]2[C@H](C(=O)O)[C@H]21 [LY-379268]
[1]
  Population Apoptotic (%): 85%
  Population Fragmented Nuclei (%): 20%
  Population Healthy Nuclei (%): 76%
  Population Hoechst High Intensity Objects (%): 0%
  Population Membrane Permeable-Phenotype (%): 2%
  Population Mitochondria Different-Phenotype (%): 1%
  Population Mitotic Cells (%): 14%
  Population Normal (%): 99%
  Population Pyknosed Nuclei (%): 3%
  Population Tubulin-Different-Phenotype (%): 1%
  Total Cell Count: 211
[2]
  Population Apoptotic (%): 100%
  Population Fragmented Nuclei (%): 17%
  Population Healthy Nuclei (%): 79%
  Population Membrane Permeable-Phenotype (%): 8%
  Population Mitochondria Different-Phenotype (%): 2%
  Population Mitotic Cells (%): 0%
  Population Pyknosed Nuclei (%): 2%
  Population Tubulin-Different-Phenotype (%): 3%
  Total Cell Count: 108
[3]
  Population Apoptotic (%): 63%
  Population Fragmented Nuclei (%): 30%
  Population Healthy Nuclei (%): 61%
  Population Hoechst High Intensity Objects (%): 0%
  Population Membrane Permeable-Phenotype (%): 8%
  Population Mitochondria Different-Phenotype (%): 2%
  Population Mitotic Cells (%): 36%
  Population Normal (%): 99%
  Population Pyknosed Nuclei (%): 7%
  Population Tubulin-Different-Phenotype (%): 3%
  Total Cell Count: 264
[4]
  Population Apoptotic (%): 80%
  Population Fragmented Nuclei (%): 19%
  Population Healthy Nuclei (%): 77%
  Population Hoechst High Intensity Objects (%): 1%
  Population Membrane Permeable-Phenotype (%): 4%
  Population Mitochondria Different-Phenotype (%): 1%
  Population Mitotic Cells (%): 20%
  Population Normal (%): 98%
  Population Pyknosed Nuclei (%): 3%
  Population Tubulin-Different-Phenotype (%): 1%
  Total Cell Count: 143
[5]
  Population Apoptotic (%): 88%
  Population Fragmented Nuclei (%): 20%
  Population Healthy Nuclei (%): 71%
  Population Hoechst High Intensity Objects (%): 1%
  Population Membrane Permeable-Phenotype (%): 1%
  Population Mitochondria Different-Phenotype (%): 1%
  Population Mitotic Cells (%): 11%
  Population Normal (%): 98%
  Population Pyknosed Nuclei (%): 7%
  Population Tubulin-Different-Phenotype (%): 1%
  Total Cell Count: 245
[6]
  Population Apoptotic (%): 100%
  Population Fragmented Nuclei (%): 11%
  Population Healthy Nuclei (%): 79%
  Population Hoechst High Intensity Objects (%): 0%
  Population Membrane Permeable-Phenotype (%): 12%
  Population Mitochondria Different-Phenotype (%): 2%
  Population Mitotic Cells (%): 0%
  Population Normal (%): 100%
  Population Pyknosed Nuclei (%): 9%
  Population Tubulin-Different-Phenotype (%): 6%
  Total Cell Count: 133
[7]
  Population Apoptotic (%): 81%
  Population Fragmented Nuclei (%): 25%
  Population Healthy Nuclei (%): 66%
  Population Hoechst High Intensity Objects (%): 1%
  Population Membrane Permeable-Phenotype (%): 8%
  Population Mitochondria Different-Phenotype (%): 1%
  Population Mitotic Cells (%): 18%
  Population Normal (%): 98%
  Population Pyknosed Nuclei (%): 7%
  Population Tubulin-Different-Phenotype (%): 2%
  Total Cell Count: 284
[8]
  Population Apoptotic (%): 90%
  Population Fragmented Nuclei (%): 16%
  Population Healthy Nuclei (%): 77%
  Population Membrane Permeable-Phenotype (%): 4%
  Population Mitochondria Different-Phenotype (%): 4%
  Population Mitotic Cells (%): 10%
  Population Pyknosed Nuclei (%): 6%
  Population Tubulin-Different-Phenotype (%): 4%
  Total Cell Count: 165
[9]
  Population Apoptotic (%): 92%
  Population Fragmented Nuclei (%): 13%
  Population Healthy Nuclei (%): 79%
  Population Hoechst High Intensity Objects (%): 1%
  Population Membrane Permeable-Phenotype (%): 3%
  Population Mitochondria Different-Phenotype (%): 2%
  Population Mitotic Cells (%): 7%
  Population Normal (%): 98%
  Population Pyknosed Nuclei (%): 7%
  Population Tubulin-Different-Phenotype (%): 3%
  Total Cell Count: 348
[10]
  Population Apoptotic (%): 100%
  Population Fragmented Nuclei (%): 15%
  Population Healthy Nuclei (%): 72%
  Population Hoechst High Intensity Objects (%): 2%
  Population Membrane Permeable-Phenotype (%): 11%
  Population Mitochondria Different-Phenotype (%): 5%
  Population Mitotic Cells (%): 0%
  Population Normal (%): 97%
  Population Pyknosed Nuclei (%): 12%
  Population Tubulin-Different-Phenotype (%): 5%
  Total Cell Count: 178
[11]
  Population Apoptotic (%): 92%
  Population Fragmented Nuclei (%): 24%
  Population Healthy Nuclei (%): 68%
  Population Hoechst High Intensity Objects (%): 2%
  Population Membrane Permeable-Phenotype (%): 9%
  Population Mitochondria Different-Phenotype (%): 2%
  Population Mitotic Cells (%): 7%
  Population Normal (%): 97%
  Population Pyknosed Nuclei (%): 7%
  Population Tubulin-Different-Phenotype (%): 3%
  Total Cell Count: 383
[12]
  Population Apoptotic (%): 90%
  Population Fragmented Nuclei (%): 11%
  Population Healthy Nuclei (%): 83%
  Population Membrane Permeable-Phenotype (%): 3%
  Population Mitotic Cells (%): 9%
  Population Pyknosed Nuclei (%): 4%
  Total Cell Count: 228

## Oc1c(CN2CCN(c3ccccn3)CC2)cc(Cl)c2cccnc12
[1]
  Population Apoptotic (%): 95%
  Population Fragmented Nuclei (%): 24%
  Population Healthy Nuclei (%): 64%
  Population Hoechst High Intensity Objects (%): 1%
  Population Membrane Permeable-Phenotype (%): 3%
  Population Mitochondria Different-Phenotype (%): 1%
  Population Mitotic Cells (%): 4%
  Population Normal (%): 98%
  Population Pyknosed Nuclei (%): 10%
  Population Tubulin-Different-Phenotype (%): 2%
  Total Cell Count: 237
[2]
  Population Apoptotic (%): 100%
  Population Fragmented Nuclei (%): 16%
  Population Healthy Nuclei (%): 78%
  Population Membrane Permeable-Phenotype (%): 13%
  Population Mitochondria Different-Phenotype (%): 4%
  Population Mitotic Cells (%): 0%
  Population Pyknosed Nuclei (%): 5%
  Population Tubulin-Different-Phenotype (%): 8%
  Total Cell Count: 93
[3]
  Population Apoptotic (%): 84%
  Population Fragmented Nuclei (%): 31%
  Population Healthy Nuclei (%): 56%
  Population Hoechst High Intensity Objects (%): 2%
  Population Membrane Permeable-Phenotype (%): 12%
  Population Mitochondria Different-Phenotype (%): 28%
  Population Mitotic Cells (%): 15%
  Population Normal (%): 97%
  Population Pyknosed Nuclei (%): 11%
  Population Tubulin-Different-Phenotype (%): 8%
  Total Cell Count: 229
[4]
  Population Apoptotic (%): 87%
  Population Fragmented Nuclei (%): 18%
  Population Healthy Nuclei (%): 68%
  Population Hoechst High Intensity Objects (%): 1%
  Population Membrane Permeable-Phenotype (%): 6%
  Population Mitochondria Different-Phenotype (%): 35%
  Population Mitotic Cells (%): 12%
  Population Normal (%): 98%
  Population Pyknosed Nuclei (%): 13%
  Population Tubulin-Different-Phenotype (%): 11%
  Total Cell Count: 118
[5]
  Population Apoptotic (%): 88%
  Population Fragmented Nuclei (%): 29%
  Population Healthy Nuclei (%): 64%
  Population Hoechst High Intensity Objects (%): 1%
  Population Membrane Permeable-Phenotype (%): 3%
  Population Mitochondria Different-Phenotype (%): 2%
  Population Mitotic Cells (%): 11%
  Population Normal (%): 98%
  Population Pyknosed Nuclei (%): 6%
  Population Tubulin-Different-Phenotype (%): 2%
  Total Cell Count: 270
[6]
  Population Apoptotic (%): 100%
  Population Fragmented Nuclei (%): 7%
  Population Healthy Nuclei (%): 87%
  Population Membrane Permeable-Phenotype (%): 9%
  Population Mitochondria Different-Phenotype (%): 3%
  Population Mitotic Cells (%): 0%
  Population Pyknosed Nuclei (%): 5%
  Population Tubulin-Different-Phenotype (%): 7%
  Total Cell Count: 97
[7]
  Population Apoptotic (%): 90%
  Population Fragmented Nuclei (%): 27%
  Population Healthy Nuclei (%): 63%
  Population Hoechst High Intensity Objects (%): 4%
  Population Membrane Permeable-Phenotype (%): 10%
  Population Mitochondria Different-Phenotype (%): 14%
  Population Mitotic Cells (%): 9%
  Population Normal (%): 95%
  Population Pyknosed Nuclei (%): 9%
  Population Tubulin-Different-Phenotype (%): 7%
  Total Cell Count: 238
[8]
  Population Apoptotic (%): 100%
  Population Fragmented Nuclei (%): 29%
  Population Healthy Nuclei (%): 58%
  Population Hoechst High Intensity Objects (%): 3%
  Population Membrane Permeable-Phenotype (%): 9%
  Population Mitochondria Different-Phenotype (%): 40%
  Population Mitotic Cells (%): 0%
  Population Normal (%): 96%
  Population Pyknosed Nuclei (%): 12%
  Population Tubulin-Different-Phenotype (%): 6%
  Total Cell Count: 127
[9]
  Population Apoptotic (%): 94%
  Population Fragmented Nuclei (%): 25%
  Population Healthy Nuclei (%): 67%
  Population Hoechst High Intensity Objects (%): 3%
  Population Membrane Permeable-Phenotype (%): 6%
  Population Mitochondria Different-Phenotype (%): 3%
  Population Mitotic Cells (%): 5%
  Population Normal (%): 96%
  Population Pyknosed Nuclei (%): 7%
  Population Tubulin-Different-Phenotype (%): 3%
  Total Cell Count: 276
[10]
  Population Apoptotic (%): 87%
  Population Fragmented Nuclei (%): 14%
  Population Healthy Nuclei (%): 77%
  Population Hoechst High Intensity Objects (%): 1%
  Population Membrane Permeable-Phenotype (%): 7%
  Population Mitochondria Different-Phenotype (%): 1%
  Population Mitotic Cells (%): 12%
  Population Normal (%): 98%
  Population Tubulin-Different-Phenotype (%): 5%
  Total Cell Count: 111
[11]
  Population Apoptotic (%): 96%
  Population Fragmented Nuclei (%): 32%
  Population Healthy Nuclei (%): 57%
  Population Hoechst High Intensity Objects (%): 2%
  Population Membrane Permeable-Phenotype (%): 11%
  Population Mitochondria Different-Phenotype (%): 19%
  Population Mitotic Cells (%): 3%
  Population Normal (%): 97%
  Population Pyknosed Nuclei (%): 10%
  Population Tubulin-Different-Phenotype (%): 7%
  Total Cell Count: 275
[12]
  Population Apoptotic (%): 100%
  Population Fragmented Nuclei (%): 38%
  Population Healthy Nuclei (%): 42%
  Population Hoechst High Intensity Objects (%): 4%
  Population Membrane Permeable-Phenotype (%): 12%
  Population Mitochondria Different-Phenotype (%): 41%
  Population Mitotic Cells (%): 0%
  Population Normal (%): 95%
  Population Pyknosed Nuclei (%): 19%
  Population Tubulin-Different-Phenotype (%): 8%
  Total Cell Count: 144
